# In ChEMBL document CHEMBL5150051, “Identification and Characterization of a Novel Indoleamine 2,3-Dioxygenase 1 Protein Degrader for Glioblastoma” (J Med Chem, 2022):
# Active and inactive are the calls of the source. The rule behind the calls is not given here.
# Target: von Hippel-Lindau disease tumor suppressor/Indoleamine 2,3-dioxygenase 1 (Homo sapiens) (UniProt P14902+P40337)
# Experiment: Protac activity at IDO1/VHL in IFNgamma-stimulated human U87 cells assessed as IDO1 degradation at 10 uM measured after 24 hrs by Western blotting analysis relative to control
# Assay type: cell-based
# Conditions: not given
# Summary of the method: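 U87 GBM cells primed with human IFNγ 50 ng/mL for 24 h, then exposed to PROTAC at 10 μM for 24 h. Lysates run on western blot; IDO1 bands quantified by densitometry and expressed as percent of normalized IDO1 protein level.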
# Sequence of von Hippel-Lindau disease tumor suppressor/Indoleamine 2,3-dioxygenase 1 (Homo sapiens) (P14902 whole entry, looked up): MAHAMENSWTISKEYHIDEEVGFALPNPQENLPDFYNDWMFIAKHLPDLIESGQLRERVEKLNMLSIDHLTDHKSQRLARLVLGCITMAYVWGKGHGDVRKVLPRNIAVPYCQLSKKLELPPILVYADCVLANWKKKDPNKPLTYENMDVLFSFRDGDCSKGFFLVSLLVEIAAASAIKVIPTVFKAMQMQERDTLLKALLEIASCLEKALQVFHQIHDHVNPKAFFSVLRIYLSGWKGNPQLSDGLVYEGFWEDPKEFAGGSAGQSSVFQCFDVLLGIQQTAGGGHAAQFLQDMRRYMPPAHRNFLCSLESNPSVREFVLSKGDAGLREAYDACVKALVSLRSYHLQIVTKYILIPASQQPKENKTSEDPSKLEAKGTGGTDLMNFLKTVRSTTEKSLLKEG
# Sequence of von Hippel-Lindau disease tumor suppressor/Indoleamine 2,3-dioxygenase 1 (Homo sapiens) (P40337 whole entry, looked up): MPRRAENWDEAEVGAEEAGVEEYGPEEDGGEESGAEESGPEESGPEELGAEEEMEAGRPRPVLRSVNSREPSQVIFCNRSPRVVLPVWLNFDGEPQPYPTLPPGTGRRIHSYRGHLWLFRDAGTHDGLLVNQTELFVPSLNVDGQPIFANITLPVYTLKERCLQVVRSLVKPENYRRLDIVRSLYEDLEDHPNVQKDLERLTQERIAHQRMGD
row,Compound,Activity [%]
1,Cc1ncsc1-c1ccc(CNC(=O)[C@@H]2C[C@@H](O)CN2C(=O)[C@@H](NC(=O)C2(F)CC2)C(C)(C)C)c(OCCCCCCCCCOc2cc(NC(=O)[C@H](C)[C@H]3CC[C@@H](c4ccnc5ccc(F)cc54)CC3)ccc2Cl)c1,90
2,Cc1ncsc1-c1ccc(CNC(=O)[C@@H]2C[C@@H](O)CN2C(=O)[C@@H](NCCOCCOCCOCCOCCOCCOc2cc(NC(=O)[C@H](C)[C@H]3CC[C@@H](c4ccnc5ccc(F)cc54)CC3)ccc2Cl)C(C)(C)C)cc1,0
3,Cc1ncsc1-c1ccc(CNC(=O)[C@@H]2C[C@@H](O)CN2C(=O)[C@@H](NCCOCCOCCOCCOc2cc(NC(=O)[C@H](C)[C@H]3CC[C@@H](c4ccnc5ccc(F)cc54)CC3)ccc2Cl)C(C)(C)C)cc1,0
4,Cc1ncsc1-c1ccc(CNC(=O)[C@@H]2C[C@@H](O)CN2C(=O)[C@@H](NC(=O)C2(F)CC2)C(C)(C)C)c(OCCOCCOc2ccc(NC(=O)[C@H](C)[C@H]3CC[C@@H](c4ccnc5ccc(F)cc54)CC3)cc2)c1,39
5,Cc1ncsc1-c1ccc(CNC(=O)[C@@H]2C[C@@H](O)CN2C(=O)[C@@H](NC(=O)C2(F)CC2)C(C)(C)C)c(OCCOCCC(=O)N2CCC(Oc3ccc(NC(=O)[C@H](C)[C@H]4CC[C@@H](c5ccnc6ccc(F)cc65)CC4)cc3)CC2)c1,72
6,Cc1ncsc1-c1ccc(CNC(=O)[C@H]2C[C@H](O)CN2C(=O)[C@H](NCCCCCCCCCOc2cc(NC(=O)[C@H](C)[C@H]3CC[C@@H](c4ccnc5ccc(F)cc54)CC3)ccc2Cl)C(C)(C)C)cc1,3
7,Cc1ncsc1-c1ccc(CNC(=O)[C@@H]2C[C@@H](O)CN2C(=O)[C@@H](NC(=O)C2(F)CC2)C(C)(C)C)c(OCCCCCCOc2cc(NC(=O)[C@H](C)[C@H]3CC[C@@H](c4ccnc5ccc(F)cc54)CC3)ccc2Cl)c1,0
8,Cc1ncsc1-c1ccc(CNC(=O)[C@@H]2C[C@@H](O)CN2C(=O)[C@@H](NCCOCCOCCOCCOCCOCCOc2cccc(NC(=O)[C@H](C)[C@H]3CC[C@@H](c4ccnc5ccc(F)cc54)CC3)c2)C(C)(C)C)cc1,0
9,Cc1ncsc1-c1ccc(CNC(=O)[C@@H]2C[C@@H](O)CN2C(=O)[C@@H](NC(=O)C2(F)CC2)C(C)(C)C)c(OCCOCCOCCOc2cc(NC(=O)[C@H](C)[C@H]3CC[C@@H](c4ccnc5ccc(F)cc54)CC3)ccc2Cl)c1,0
10,Cc1ncsc1-c1ccc(CNC(=O)[C@@H]2C[C@@H](O)CN2C(=O)[C@@H](NC(=O)C2(F)CC2)C(C)(C)C)c(OCCOCCOCCOCCOc2cc(NC(=O)[C@H](C)[C@H]3CC[C@@H](c4ccnc5ccc(F)cc54)CC3)ccc2Cl)c1,0
11,Cc1ncsc1-c1ccc(CNC(=O)[C@@H]2C[C@@H](O)CN2C(=O)[C@@H](NCCOCCOCCOCCOc2ccc(NC(=O)[C@H](C)[C@H]3CC[C@@H](c4ccnc5ccc(F)cc54)CC3)cc2)C(C)(C)C)cc1,0
12,Cc1ncsc1-c1ccc(CNC(=O)[C@@H]2C[C@@H](O)CN2C(=O)[C@@H](NC(=O)C2(F)CC2)C(C)(C)C)c(OCCOCCCN2CCC(Oc3ccc(NC(=O)[C@H](C)[C@H]4CC[C@@H](c5ccnc6ccc(F)cc65)CC4)cc3)CC2)c1,0
13,Cc1ncsc1-c1ccc(CNC(=O)[C@@H]2C[C@@H](O)CN2C(=O)[C@@H](NCCOCCOCCOc2cc(NC(=O)[C@H](C)[C@H]3CC[C@@H](c4ccnc5ccc(F)cc54)CC3)ccc2Cl)C(C)(C)C)cc1,0
14,Cc1ncsc1-c1ccc(CNC(=O)[C@H]2C[C@H](O)CN2C(=O)[C@H](NCCCCCCOc2cc(NC(=O)[C@H](C)[C@H]3CC[C@@H](c4ccnc5ccc(F)cc54)CC3)ccc2Cl)C(C)(C)C)cc1,21
15,Cc1ncsc1-c1ccc(CNC(=O)[C@@H]2C[C@@H](O)CN2C(=O)[C@@H](NC(=O)C2(F)CC2)C(C)(C)C)c(OCCOCCOCCC(=O)N2CC(Oc3ccc(NC(=O)[C@H](C)[C@H]4CC[C@@H](c5ccnc6ccc(F)cc65)CC4)cc3)C2)c1,91
16,Cc1ncsc1-c1ccc(CNC(=O)[C@@H]2C[C@@H](O)CN2C(=O)[C@@H](NC(=O)C2(F)CC2)C(C)(C)C)c(OCCOCCOCCC(=O)N2CCC(Oc3ccc(NC(=O)[C@H](C)[C@H]4CC[C@@H](c5ccnc6ccc(F)cc65)CC4)cc3)CC2)c1,3

# Target: Indoleamine 2,3-dioxygenase 1 (Homo sapiens, UniProt P14902)
# Sequence (P14902 whole entry): as the sequence (P14902 whole entry, looked up) above
# Experiment: Binding affinity to IDO1 (unknown origin) assessed as dissociation constant by bio-layer interferometry assay
# Conditions: not given
# Summary of the method: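 Bio-layer interferometry measured binding to IDO1 at 30 °C in PBS with 0.5% DMSO. Kd, kon and koff were derived.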
row,Compound,Kd [nM]
1,C[C@@H](C(=O)Nc1ccc(OC2CCN(C(=O)CCOCCOCCNc3cccc4c3C(=O)N(C3CCC(=O)N(C)C3=O)C4=O)CC2)cc1)[C@H]1CC[C@@H](c2ccnc3ccc(F)cc32)CC1 (stereo partly drawn),1100

# Target: Protein cereblon/Indoleamine 2,3-dioxygenase 1 (Homo sapiens, UniProt P14902+Q96SW2)
# Sequence (P14902 whole entry, looked up): as above
# Sequence (Q96SW2 whole entry, looked up): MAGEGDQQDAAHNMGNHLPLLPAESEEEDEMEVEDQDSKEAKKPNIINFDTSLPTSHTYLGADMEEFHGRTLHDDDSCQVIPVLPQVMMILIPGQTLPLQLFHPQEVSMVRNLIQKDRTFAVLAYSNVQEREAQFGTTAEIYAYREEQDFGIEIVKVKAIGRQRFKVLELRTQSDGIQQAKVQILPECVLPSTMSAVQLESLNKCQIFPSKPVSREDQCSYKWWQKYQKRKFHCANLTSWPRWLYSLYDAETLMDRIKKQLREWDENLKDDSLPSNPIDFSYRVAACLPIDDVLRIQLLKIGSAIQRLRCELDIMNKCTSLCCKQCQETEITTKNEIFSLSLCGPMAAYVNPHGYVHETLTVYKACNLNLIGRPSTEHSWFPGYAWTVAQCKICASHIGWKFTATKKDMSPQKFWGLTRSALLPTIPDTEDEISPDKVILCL
# Experiment: Protac activity at CRBN/IDO1 in human U87 cells assessed as decrease in phosphorylated NF-kappaB p65 in nucleus at 1 to 10 uM measured after 24 hrs by Western blot analysis
# Assay type: cell-based
# Conditions: dose 1-10 µM
row,Compound,Activity
1,C[C@@H](C(=O)Nc1ccc(OC2CCN(C(=O)CCOCCOCCNc3cccc4c3C(=O)N(C3CCC(=O)N(C)C3=O)C4=O)CC2)cc1)[C@H]1CC[C@@H](c2ccnc3ccc(F)cc32)CC1 (stereo partly drawn),Active
